Values without a mark were called inactive. Inconclusive results are not listed. Activity calls are given as the source filed them.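 The calls were made as follows, unless noted: active = RAM network inhibition above 8.4% in each of two replicates, 3 SD over the compound average; inconclusive = above 8.4% inhibition in only one replicate; inactive = 8.4% inhibition or less in each replicate.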
Assays:
[1] = S. cerevisiae growth inhibition in permissive medium (OD615), pilot counter-assay for S. cerevisiae lifespan shortening project, permissive growth control (AID 705;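 active = growth inhibition above 25% in both replicates, a cutoff set 3 SD above the mean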); conditions: OD615, 24 h, at 10 µM, active compounds read high
Summary of the method: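 System: Engineered DeaD yeast | Buffer or medium: SC raffinose/galactose permissive medium | Incubation: Cells pre-grown 4 h, then 24 h compound exposure, 30 °C humidified | Measured by: Absorbance (optical density) at 615 nm | Read-out: Reduction in yeast growth (OD615)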

[2] = S. cerevisiae growth inhibition in restrictive medium, OD615, pilot screen, restrictive growth control, yeast lifespan reduction project (AID 706;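 active = growth inhibition above a set limit, 3 SD over mean compound inhibition, in both replicates, cut at about 43% in these data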;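 also: modified DeaD lifespan yeast strain shifted to restrictive glucose medium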); conditions: OD615, 48 h, at 10 µM, active compounds read high
Summary of the method: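 Material: modified S. cerevisiae; Medium: glucose-based CSMM-D restrictive medium; Compound dosing: one concentration, 10 µM final, 0.25% DMSO; Incubation: 48 h compound exposure at 30 °C; Measured by: OD615.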

[3] = doxorubicin toxicity protection in MRP-1 cells – H69AR cells, CellTiter-Glo, duplicate, MRP-1 activator project, pilot screen (AID 807;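 active = viability increase at or above a cutoff of the median across tested compounds plus 3 SD, cut at about 8.5% in these data, passing the limit was not always enough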;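 also: compound pretreatment 18-22 h then 72 h combined with doxorubicin; 0% = doxorubicin alone and 100% = vehicle without doxorubicin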); conditions: H69AR viability with doxorubicin, CellTiter-Glo luminescence; at 10 µM; active compounds read high
[4] = viability of HCT116 without oncogenic beta-catenin – human colon tumor cells, pilot screen (AID 823;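 active = cell viability at or below a set limit in both duplicate runs, the limit being the all-compound median minus 4 SD, cut at about 23% in these data, passing the limit was not always enough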;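 also: 0% = wells killed by 20 µM Hyamine and 100% = untreated DMSO cell wells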); conditions: HCT116 beta-catenin knockout viability, CellTiter-Glo, 60 h; at 10 µM; active compounds read low
[5] = viability of PTEN-null HCT116 cells – cell-based, HCT116 clonal line, CellTiter-Glo, pilot screen (AID 824;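 active = viability at or below 27.92% in each of two runs, the all-compound median minus 4 SD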;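 also: 0% = 20 µM Hyamine control and 100% = vehicle cell control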); conditions: HCT116 PTEN-deleted viability, 60 h, at 10 µM, active compounds read low
[6] = RAM pathway blockade in budding yeast – dse1pr::URA3 reporter, 5-FOA selection, pilot screen (AID 869;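 active = inhibition over a set limit, the all-compound mean plus 3 SD, in both replicate runs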;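 also: 0% = DMSO wells with no growth and 100% = 10 µM 1-NA-PP1 with full growth; RAM network block rescues cells from 5-FOA so hits raise OD615 growth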); conditions: S. cerevisiae dse1pr::URA3 5-FOA growth, OD615, 2 d; at 10 µM; active compounds read high; strain carries analog-sensitive mutant Cbk1 kinase
[7] = RAM signaling pathway blockade in yeast – S. cerevisiae, Pdr1DBD-CYC8 efflux-inhibited sensitized strain, primary screen (AID 1298);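 also: 0% = DMSO untreated cells without growth and 100% = 10 µM 1-NA-PP1 full growth; higher means more yeast growth rescued from 5-FOA killing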; conditions: S. cerevisiae cbk1-as DSE1-URA3 strain, 5-FOA growth OD615, 2 d; at 50 µM; active compounds read high

| Structure (SMILES) | growth inhibition [1] [%] | growth inhibition [2] [%] | viability increase [3] [%] | viability [4] | viability [5] | inhibition [6] [%] | RAM network inhibition [7] [%] |
| --- | --- | --- | --- | --- | --- | --- | --- |
| O=C(c1ccccc1S(=O)(=O)NCc1ccccc1)N1CCCCC1 | -1.57 | -5.03 | -2.89 | 98.6% | 91% | 1.01 | 1.68 |
| CC(C)=C(NC(=O)c1ccccc1)C(=O)NCCCC(=O)O | -7.54 | -18.8 | -0.03 | 100% | 103% | 1.5 | 2.34 |
| Cc1ccc(Nc2cc(C)nc3nc(C)nn23)c(C)c1 | -9.53 | 8.84 | -3.9 | 95.1% | 96.9% | -0.02 | -0.78 |
| CCCCSc1nc2c(cnn2-c2ccc(C)c(C)c2)c(=O)[nH]1 | -3.77 | 8.57 | -6.91 | 59.1% | 59.5% | 1.05 | 5.36 |
| Cc1noc(C)c1S(=O)(=O)N1CCC(C(=O)N2CCC(N3CCCCC3)CC2)CC1 | -7.79 | 2.65 | 0.18 | 101% | 102% | 1.78 | -0.93 |
| CCCNS(=O)(=O)c1cccc2cccnc12 | -6.87 | 6.17 | -1.58 | 101% | 96.5% | 1.89 | 0.72 |
| CCCC(=O)NCCc1nc2ccccc2n1CCC | -7.3 | 2.73 | 0.5 | 102% | 101% | 2.72 | -1.16 |
| Cc1cc(OC2CCCCC2)nc(-c2ccccc2O)n1 | -21.5 | -17.2 | -0.33 | 87% | 81.5% | 1.9 | 12.3 |
| CC(NC(=O)C1CCC(=O)N1Cc1ccc(F)cc1)c1ccc2c(c1)OCCO2 (configuration not stated) | -1.08 | -4.75 | -1.94 | 96.4% | 94.9% | 0.975 | 4.36 |
| Fc1cccc(-c2cc3nc4c(c(N5CCC6(CC5)OCCO6)n3n2)CCCC4)c1 | 3.03 | -2.67 | -3.94 | 70.6% | 61.5% | 1.19 | -0.47 |
| O=C1CCC/C1=c1\s/c(=C\c2cccnc2)c(=O)n1-c1ccccc1 | -9.13 | -8.32 | -5.83 | 103% | 89.6% | 0.465 | 7.11 |
| CCOc1cc(CN2CCN(c3cccc(C(F)(F)F)c3)CC2)ccc1O | -9.48 | -4.3 | -5.3 | 82.7% | 82.9% | 1.4 | 0.97 |
| Cc1csc(C(C#N)C(=O)c2cc3ccccc3o2)n1 (configuration not stated) | -21.6 | -8.8 | -0.75 | 93.7% | 85.3% | 2.67 | 0.32 |
| COc1ccc(C2(C(=O)NCCCN(C)C)CCOCC2)cc1 | -19.3 | -23.9 | -0.22 | 98.3% | 100% | 1.26 | 1.69 |
| O=C(Nc1c(F)cc(F)cc1Br)c1cc(-c2ccc(O)cc2)on1 | -17.7 | 5.22 | -4.92 | 92% | 85.4% | 0.53 | -0.21 |
| CC(C)(C)c1ccc(S(=O)(=O)N2CCN(CCC#N)CC2)cc1 | -8.29 | -2.35 | -2.4 | 100% | 96.3% | 0.88 | 4.27 |
| COC(=O)CCC(=O)Nc1ccc(Br)cc1 | 8.2 | 0.895 | -1.52 | 101% | 95.4% | 1.16 | 6.37 |
| Cc1ccc(C2CC(=O)NC(SCc3ccccc3)=C2C#N)o1 (configuration not stated) | -12.6 | -9.71 | -3.75 | 85.7% | 104% | -0.825 | 0.58 |

| Structure (SMILES) | growth inhibition [1] [%] | growth inhibition [2] [%] | viability increase [3] [%] | viability [4] | viability [5] | inhibition [6] [%] | RAM network inhibition [7] [%] |
| --- | --- | --- | --- | --- | --- | --- | --- |
| CCSc1nnc(NC(=O)c2cc3c(s2)CCCC3)s1 | -3.65 | -0.425 | -1.67 | 54.3% | 60.2% | 2 | -1.29 |
| O=C(Cc1c(C(=O)O)[nH]c2ccccc12)NC1CCN(Cc2ccccc2)CC1 | -9.14 | -14.9 | 0.24 | 102% | 99.8% | 1.6 | -1.14 |
| Cn1c(=O)c2c(nc(SCCNS(=O)(=O)c3ccccc3)n2C)n(C)c1=O | -20.6 | -16.3 | -3.87 | 101% | 99% | 1.46 | 7.66 |
| Cc1c(N=C/C=C/c2ccccc2)cnn1C | -8.46 | -12.3 | -5.08 | 91.7% | 90.5% | 1.85 | 3.36 |
| Cc1oc(-c2ccc(Cl)cc2)nc1CS(=O)CC(=O)NCCN1CCCC1 (configuration not stated) | -4.58 | -1.17 | -1.14 | 91.1% | 91.4% | 1.06 | 8.14 |
| CCCCNC(=O)c1cc2c(-c3ccc(Cl)cc3)nn(C)c2s1 | 3.71 | 6.75 | -5.53 | 89.9% | 88.7% | 3.1 | 4.05 |
| COc1ccccc1NC(=O)C1=C(C)Nc2nnnn2C1c1cccc(C)c1 (configuration not stated) | -13.2 | -18.7 | -5.73 | 82.3% | 80.8% | 3.79 | 2.19 |
| CC1CN(S(=O)(=O)c2ccc(C(=O)Nc3nnc(-c4ccc5c(c4)CCCC5)o3)cc2)CC(C)O1 (configuration not stated) | -19.1 | 1.69 | -5.17 | 21.1% (active) | 19.7% (active) | 1.67 | 5.1 |
| CCNc1ccc(C(=O)OCC)cc1NC(=O)c1cccc(N(C)C)c1 | -8.58 | 2.37 | -5.51 | 18.4% (active) | 19.1% (active) | 0.385 | 2.72 |
| CCOCCn1c(SCc2ccc(F)cc2)nc2c1c(=O)[nH]c(=O)n2C | -4.31 | 5.57 | -2.04 | 99% | 94.3% | -0.925 | -0.32 |
| Cc1c(NS(=O)(=O)c2ccccc2)cc(Cl)c(O)c1C | -9.11 | -4.86 | -5.19 | 90.9% | 93.5% | 0.695 | 6.75 |
| CC(C)n1c(SCc2ccccc2F)nc2c1c(=O)n(C)c(=O)n2C | -11.3 | -1.82 | -1.77 | 82.7% | 76.5% | 1.15 | 5.87 |
| CCOC(=O)C1CCN(S(=O)(=O)c2cc(Br)cc3c2N(C(C)=O)C(C)C3)CC1 (configuration not stated) | -11.1 | -29 | 0.29 | 93.4% | 93.2% | 1.19 | 11.2 |
| CCOc1ccccc1N1C(=O)c2cccnc2C1=O | -9.2 | 7.41 | -1.2 | 102% | 98.7% | 1.04 | 10.2 |
| CCOC(=O)N1CCC(N2CC34C=CC(O3)C(C(=O)Nc3ccc(F)cc3)C4C2=O)CC1 (configuration not stated) | -4.45 | -3.7 | 1.43 | 105% | 101% | 0.885 | 6.68 |
| Cn1c(=O)oc2cc(S(=O)(=O)N3CCCC(C(=O)N4CCc5ccccc5C4)C3)ccc21 (configuration not stated) | 1.16 | -8.79 | -2.62 | 87.8% | 84.9% | 1.8 | -0.89 |
| CCCC(=O)c1ccc(N2CCCCCC2)c(F)c1 | -13.2 | -2.93 | 3.64 | 85.9% | 87.3% | 1.73 | 1.5 |
| O=C(CSc1nc2c(cnn2-c2ccc(F)cc2)c(=O)[nH]1)N1CCCCC1 | -8.1 | 7.12 | -3.71 | 91.7% | 84.7% | 2.99 | 1.77 |

Reference: PubChem BioAssay
